Activity calls are given as the source filed them. The rule behind the calls is not given here.
Tests used:
[1] = Growth inhibition of human HT1080 cells after 72 hrs by MTT assay; format: functional, cell-based; conditions: HT-1080, 72 h
Method in brief: (§1)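 Cells grown in RPMI-1640 with 10% FBS, penicillin/streptomycin, 37 °C, 5% CO2; seeded 1-3 × 10^4/well, treated 24 h later in triplicate wells for 72 h. MTT (5 mg/mL) added in fresh medium for 4 h, formazan dissolved in DMSO, OD490 read; IC50 = concentration reducing absorbance by 50% versus vehicle-treated wells; triplicate experiments.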

[2] = Growth inhibition of human SGC7901 cells after 72 hrs by MTT assay; format: functional, cell-based; conditions: SGC-7901, 72 h; method in brief: as §1
A549 = test: Growth inhibition of human A549 cells after 72 hrs by MTT assay; format: functional, cell-based; conditions: A549, 72 h; method in brief: as §1
Tubulin = Tubulin (Bos taurus, UniProt Q6B856+Q862L2+Q862F3); test: (§2) Inhibition of bovine brain tubulin polymerization incubated for 90 mins by fluorescence-based assay
Method in brief: (§3)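 Fluorescence kit assay with purified bovine tubulin resuspended in ice-cold G-PEM (80 mM PIPES, 2 mM MgCl2, 0.5 mM EGTA, 1 mM GTP, 20% glycerol) and added to drug or DMSO vehicle. Reaction started by warming from 4 °C to 37 °C.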

Tubulin (Bos taurus) = Tubulin (Bos taurus) (UniProt Q6B856+Q862L2+Q862F3); test: as §2; method in brief: as §3
Tubulin (Homo sapiens) [3] = molecular target: T1, Tubulin (Homo sapiens) (UniProt P68371+Q9H4B7+P0DPH7+P68366+Q13509+Q71U36+P04350+Q3ZCM7+P07437+P68363+Q9BQE3+Q6PEY2+Q13885+Q9BVA1+Q9BUF5); test: Induction of distortions in tubulin assembly in human SGC7901 cells assessed as abnormal mitotic spindle formation at 2 fold IC50 level incubated for 48 hrs by immunofluorescence staining based fluorescence microscopy; format: cell-based; conditions: SGC-7901
Method in brief: (§4)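 Fixed in 4% formaldehyde/PBS 30 min at -20 °C, permeabilised with 0.1% Triton X-100, blocked in 5% BSA. Stained with α-tubulin primary (1:100, overnight 4 °C) and FITC anti-mouse secondary (1:1000, 3 h 37 °C), DAPI nuclei; fluorescence microscopy.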

Tubulin (Homo sapiens) [4] = molecular target: T1, Tubulin (Homo sapiens); test: Induction of distortions in tubulin assembly in human HT1080 cells assessed as abnormal mitotic spindle formation at 2 fold IC50 level incubated for 48 hrs by immunofluorescence staining based fluorescence microscopy; format: cell-based; conditions: HT-1080; method in brief: as §4

Row | SMILES | IC50 (A549) [µM] | IC50 [1] [µM] | IC50 [2] [µM] | IC50 (Tubulin) [µM] | inhibition (Tubulin (Bos taurus)) | Activity (Tubulin (Homo sapiens) [3]) | Activity (Tubulin (Homo sapiens) [4])
1 | COC(=O)Nc1nc2cc(Sc3c[nH]c4ccccc34)ccc2[nH]1 | 0.39 | 0.88 | 2.62 |  |  |  | 
2 | COC(=O)Nc1nc2cc(Sc3c[nH]c4ccc(C#N)cc34)ccc2[nH]1 | 5.14 | 0.62 | 0.12 |  |  |  | 
3 | COC(=O)Nc1nc2cc(Sc3c[nH]c4ccc(Br)cc34)ccc2[nH]1 | 1.19 | 1.33 | 2.12 | 8.2 | Dose-dependent effect |  | 
4 | COC(=O)Nc1nc2cc([Se]c3c[nH]c4ccccc34)ccc2[nH]1 | 0.15 | 0.13 | 0.098 | 3.6 | Dose-dependent effect | Active | Active
5 | COC(=O)Nc1nc2cc(S(=O)(=O)c3c[nH]c4ccc(C#N)cc34)ccc2[nH]1 | > 10 | > 10 | > 10 |  |  |  | 
6 | COC(=O)Nc1nc2cc(C(=O)c3cccs3)ccc2[nH]1 [NOCODAZOLE] | 0.12 | 0.14 | 0.08 |  |  | Active | Active
7 | COC(=O)Nc1nc2cc(Sc3c(C)[nH]c4ccccc34)ccc2[nH]1 | 0.83 | 0.97 | 0.51 |  |  |  | 
8 | COC(=O)Nc1nc2cc([Se]c3c(C)[nH]c4ccccc34)ccc2[nH]1 | 3.83 | 0.27 | 0.23 |  |  |  | 
9 | COC(=O)Nc1nc2cc(S(=O)(=O)c3c[nH]c4ccccc34)ccc2[nH]1 | 4.21 | 2.01 | 1.26 |  |  |  | 
10 | COC(=O)Nc1nc2cc(S(=O)(=O)c3c(C)[nH]c4ccccc34)ccc2[nH]1 | > 10 | > 10 | > 10 |  |  |  | 
11 | COC(=O)Nc1nc2cc([Se]c3c[nH]c4ccc(C#N)cc34)ccc2[nH]1 | 5.07 | 0.95 | 1.11 |  |  |  | 
12 | COC(=O)Nc1nc2cc(S(=O)(=O)c3c[nH]c4ccc(Br)cc34)ccc2[nH]1 | 7.42 | 3.18 | 7.44 |  |  |  | 
13 | COC(=O)Nc1nc2cc([Se]c3c[nH]c4ccc(Br)cc34)ccc2[nH]1 | 2.21 | 2.75 | 2.15 |  |  |  | 

Second part, led by results:

Row | IC50 (A549) [µM] | SMILES | IC50 [1] [µM] | IC50 [2] [µM] | IC50 (Tubulin) [µM] | inhibition (Tubulin (Bos taurus)) | Activity (Tubulin (Homo sapiens) [3]) | Activity (Tubulin (Homo sapiens) [4])
14 | 6.23 | COC(=O)Nc1nc2cc([S+]([O-])c3c[nH]c4ccccc34)ccc2[nH]1 (stereo not drawn) | 5.24 | 3.96 |  |  |  | 
15 | 7.33 | COC(=O)Nc1nc2cc(Sc3c(C)[nH]c4ccc(Cl)cc34)ccc2[nH]1 | 4.13 | 3.38 |  |  |  | 
16 | 2.98 | COC(=O)Nc1nc2cc([Se]c3c(C)[nH]c4ccc(Cl)cc34)ccc2[nH]1 | > 10 | > 10 |  |  |  | 
17 | > 10 | COC(=O)Nc1nc2cc([S+]([O-])c3c[nH]c4ccc(Br)cc34)ccc2[nH]1 (stereo not drawn) | > 10 | 5.19 |  |  |  | 
18 | > 10 | COC(=O)Nc1nc2cc([S+]([O-])c3c(C)[nH]c4ccc(Cl)cc34)ccc2[nH]1 (stereo not drawn) | > 10 | > 10 |  |  |  | 
19 | 9.08 | COC(=O)Nc1nc2cc(S(=O)(=O)c3c(C)[nH]c4ccc(F)cc34)ccc2[nH]1 | > 10 | 4.18 |  |  |  | 
20 | > 10 | COC(=O)Nc1nc2cc([S+]([O-])c3c[nH]c4ccc(C#N)cc34)ccc2[nH]1 (stereo not drawn) | 9.43 | > 10 |  |  |  | 
21 | > 10 | COC(=O)Nc1nc2cc(S(=O)(=O)c3c(C)[nH]c4ccc(Cl)cc34)ccc2[nH]1 | > 10 | > 10 |  |  |  | 
22 | 1.15 | COC(=O)Nc1nc2cc([Se]c3c(C)[nH]c4ccc(F)cc34)ccc2[nH]1 | 1.69 | 1.12 |  |  |  | 
23 | 7.98 | COC(=O)Nc1nc2cc([S+]([O-])c3c(C)[nH]c4ccccc34)ccc2[nH]1 (stereo not drawn) | 9.85 | 9.93 |  |  |  | 
24 | 2.52 | COC(=O)Nc1nc2cc(Sc3c(C)[nH]c4ccc(F)cc34)ccc2[nH]1 | 3.27 | 1.2 |  |  |  | 
25 | 3.27 | COC(=O)Nc1nc2cc([S+]([O-])c3c(C)[nH]c4ccc(F)cc34)ccc2[nH]1 (stereo not drawn) | > 10 | 3.51 |  |  |  | 
